From ChEMBL document CHEMBL5126600, “Discovery of the First-in-Class G9a/GLP Covalent Inhibitors” (J Med Chem, 2022)

Assays:
[1] = target: Histone-lysine N-methyltransferase SETD7 (Homo sapiens) (UniProt Q8WTS6); assay: Inhibition of N-terminal and GST-tagged C-terminal His-tagged SET7/9 (2 to 366 residues) (unknown origin) expressed in Escherichia coli at 1 uM using 3H-SAM as a substrate relative to control
Procedure, shortened: (§1)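 Contracted 3H-SAM methyl-transfer scintillation proximity assay against a panel of methyltransferases; compound tested at 1 μM in duplicate; inhibition expressed as percent of control enzyme activity.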

[2] = target: T1, Histone-lysine N-methyltransferase EHMT2 (Homo sapiens) (UniProt Q96KQ7); assay: Inhibition of human G9a (913 to 1193 residues) using H3 peptide as substrate in presence of SAM cofactor by scintillation counting method; conditions: time 5-45 min, TDE = time-dependent effect
T1 sequence (whole entry): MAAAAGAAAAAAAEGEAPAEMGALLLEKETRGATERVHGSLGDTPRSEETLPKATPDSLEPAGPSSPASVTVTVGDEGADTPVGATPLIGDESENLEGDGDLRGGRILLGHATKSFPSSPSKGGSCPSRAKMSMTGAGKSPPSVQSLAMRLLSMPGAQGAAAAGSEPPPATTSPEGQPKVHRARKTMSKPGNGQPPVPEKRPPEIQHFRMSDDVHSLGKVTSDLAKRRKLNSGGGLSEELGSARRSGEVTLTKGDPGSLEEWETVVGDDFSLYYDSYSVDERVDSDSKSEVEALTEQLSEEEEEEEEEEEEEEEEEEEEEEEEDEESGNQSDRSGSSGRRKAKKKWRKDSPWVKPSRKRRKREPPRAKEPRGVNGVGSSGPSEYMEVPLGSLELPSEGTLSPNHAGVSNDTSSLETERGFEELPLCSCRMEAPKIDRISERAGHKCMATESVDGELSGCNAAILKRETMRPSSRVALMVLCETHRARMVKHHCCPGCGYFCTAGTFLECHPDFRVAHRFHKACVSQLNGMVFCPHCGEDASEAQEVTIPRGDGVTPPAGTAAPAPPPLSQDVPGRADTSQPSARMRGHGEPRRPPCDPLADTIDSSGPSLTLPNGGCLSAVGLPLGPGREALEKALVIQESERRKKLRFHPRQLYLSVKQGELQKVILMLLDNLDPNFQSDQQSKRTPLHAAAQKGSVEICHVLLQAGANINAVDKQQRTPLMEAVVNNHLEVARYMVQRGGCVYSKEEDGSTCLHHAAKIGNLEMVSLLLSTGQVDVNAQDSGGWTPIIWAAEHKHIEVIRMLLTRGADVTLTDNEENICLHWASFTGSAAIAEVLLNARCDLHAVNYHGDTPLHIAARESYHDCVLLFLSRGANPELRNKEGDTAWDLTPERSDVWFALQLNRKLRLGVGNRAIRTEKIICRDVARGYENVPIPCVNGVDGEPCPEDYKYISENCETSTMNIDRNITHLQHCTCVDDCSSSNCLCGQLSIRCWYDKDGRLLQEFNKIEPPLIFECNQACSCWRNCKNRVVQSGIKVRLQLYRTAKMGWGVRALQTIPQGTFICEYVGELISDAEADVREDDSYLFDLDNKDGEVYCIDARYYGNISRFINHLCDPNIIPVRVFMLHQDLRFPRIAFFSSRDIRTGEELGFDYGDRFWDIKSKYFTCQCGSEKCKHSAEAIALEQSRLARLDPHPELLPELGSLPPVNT
Procedure, shortened: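 Contracted scintillation proximity assay following 3H-methyl transfer from SAM (1 μM) to H3 peptide (0.05 μM) by G9a or GLP (5 nM each), with preincubation times of 5, 15 or 45 min; four replicates.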

[3] = target: Histone-lysine N-methyltransferase EZH1 (Homo sapiens) (UniProt Q92800); assay: Inhibition of N-terminal His-tagged full-length recombinant human EZH1 ( 2 to 747 residues) expressed in baculovirus expression system at 1 uM using 3H-SAM as a substrate relative to control; procedure, shortened: as §1
[4] = target: N-lysine methyltransferase KMT5A (Homo sapiens) (UniProt Q9NQR1); assay: Inhibition of SETD8 (unknown origin) at 1 uM using 3H-SAM as a substrate relative to control; procedure, shortened: as §1
[5] = target: Histone-lysine N-methyltransferase, H3 lysine-79 specific (Homo sapiens) (UniProt Q8TEK3); assay: Inhibition of N-terminal GST-tagged human DOT1L (1 to 416 residues) expressed in Escherichia coli at 1 uM using 3H-SAM as a substrate relative to control; procedure, shortened: as §1
MDA-MB-231 = assay: Down regulation of H3K9 dimethylation in human MDA-MB-231 cells at 0.2 to 5 uM by Western blot analysis; format: functional, cell-based; conditions: dose 0.2-5 µM, time lower […], time upper 72.0 hrs, TDE = time-dependent effect
[6] = target: Histone-lysine N-methyltransferase SETD2 (Homo sapiens) (UniProt Q9BYW2); assay: Inhibition of SETD2 (unknown origin) at 1 uM using 3H-SAM as a substrate relative to control; procedure, shortened: as §1
[7] = target: Histone-lysine N-methyltransferase SETD1B (Homo sapiens) (UniProt Q9UPS6); assay: Inhibition of N-terminal GST-tagged SET1B (1629 to 1923 residues) (unknown origin) expressed in Escherichia coli at 1 uM using 3H-SAM as a substrate relative to control; procedure, shortened: as §1
[8] = target: T1, Histone-lysine N-methyltransferase EHMT2 (Homo sapiens); assay: Inhibition of human G9a (913 to 1193 residues) assessed as covalent modification by measuring G9a adduct formation by mass spectrometry; conditions: time <= 120.0 min, TDE = time-dependent effect
Procedure, shortened: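 Purified G9a or GLP catalytic domain (5 μM) in 50 mM Tris-HCl pH 7.5, 150 mM NaCl incubated with 50 μM compound or DMSO at room temperature (1 h, or 30 and 60 min in time course); intact mass by ESI LC/MS-TOF; adduct % = adduct/(protein + adduct) × 100.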

Chain of N-lysine methyltransferase KMT5A (Homo sapiens) (Q9NQR1 whole entry, the tested form may be a part): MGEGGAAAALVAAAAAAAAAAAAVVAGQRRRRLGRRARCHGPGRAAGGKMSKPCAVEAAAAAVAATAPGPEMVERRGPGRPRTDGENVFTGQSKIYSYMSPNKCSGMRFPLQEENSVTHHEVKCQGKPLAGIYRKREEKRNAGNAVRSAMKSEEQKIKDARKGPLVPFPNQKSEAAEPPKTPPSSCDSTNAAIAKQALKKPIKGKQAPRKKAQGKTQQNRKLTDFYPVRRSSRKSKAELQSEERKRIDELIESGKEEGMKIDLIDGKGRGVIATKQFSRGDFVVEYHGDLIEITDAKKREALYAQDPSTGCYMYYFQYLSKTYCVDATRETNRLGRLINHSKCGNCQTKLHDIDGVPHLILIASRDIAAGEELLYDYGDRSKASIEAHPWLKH
Chain of Histone-lysine N-methyltransferase SETD2 (Homo sapiens) (Q9BYW2 whole entry, the tested form may be a part): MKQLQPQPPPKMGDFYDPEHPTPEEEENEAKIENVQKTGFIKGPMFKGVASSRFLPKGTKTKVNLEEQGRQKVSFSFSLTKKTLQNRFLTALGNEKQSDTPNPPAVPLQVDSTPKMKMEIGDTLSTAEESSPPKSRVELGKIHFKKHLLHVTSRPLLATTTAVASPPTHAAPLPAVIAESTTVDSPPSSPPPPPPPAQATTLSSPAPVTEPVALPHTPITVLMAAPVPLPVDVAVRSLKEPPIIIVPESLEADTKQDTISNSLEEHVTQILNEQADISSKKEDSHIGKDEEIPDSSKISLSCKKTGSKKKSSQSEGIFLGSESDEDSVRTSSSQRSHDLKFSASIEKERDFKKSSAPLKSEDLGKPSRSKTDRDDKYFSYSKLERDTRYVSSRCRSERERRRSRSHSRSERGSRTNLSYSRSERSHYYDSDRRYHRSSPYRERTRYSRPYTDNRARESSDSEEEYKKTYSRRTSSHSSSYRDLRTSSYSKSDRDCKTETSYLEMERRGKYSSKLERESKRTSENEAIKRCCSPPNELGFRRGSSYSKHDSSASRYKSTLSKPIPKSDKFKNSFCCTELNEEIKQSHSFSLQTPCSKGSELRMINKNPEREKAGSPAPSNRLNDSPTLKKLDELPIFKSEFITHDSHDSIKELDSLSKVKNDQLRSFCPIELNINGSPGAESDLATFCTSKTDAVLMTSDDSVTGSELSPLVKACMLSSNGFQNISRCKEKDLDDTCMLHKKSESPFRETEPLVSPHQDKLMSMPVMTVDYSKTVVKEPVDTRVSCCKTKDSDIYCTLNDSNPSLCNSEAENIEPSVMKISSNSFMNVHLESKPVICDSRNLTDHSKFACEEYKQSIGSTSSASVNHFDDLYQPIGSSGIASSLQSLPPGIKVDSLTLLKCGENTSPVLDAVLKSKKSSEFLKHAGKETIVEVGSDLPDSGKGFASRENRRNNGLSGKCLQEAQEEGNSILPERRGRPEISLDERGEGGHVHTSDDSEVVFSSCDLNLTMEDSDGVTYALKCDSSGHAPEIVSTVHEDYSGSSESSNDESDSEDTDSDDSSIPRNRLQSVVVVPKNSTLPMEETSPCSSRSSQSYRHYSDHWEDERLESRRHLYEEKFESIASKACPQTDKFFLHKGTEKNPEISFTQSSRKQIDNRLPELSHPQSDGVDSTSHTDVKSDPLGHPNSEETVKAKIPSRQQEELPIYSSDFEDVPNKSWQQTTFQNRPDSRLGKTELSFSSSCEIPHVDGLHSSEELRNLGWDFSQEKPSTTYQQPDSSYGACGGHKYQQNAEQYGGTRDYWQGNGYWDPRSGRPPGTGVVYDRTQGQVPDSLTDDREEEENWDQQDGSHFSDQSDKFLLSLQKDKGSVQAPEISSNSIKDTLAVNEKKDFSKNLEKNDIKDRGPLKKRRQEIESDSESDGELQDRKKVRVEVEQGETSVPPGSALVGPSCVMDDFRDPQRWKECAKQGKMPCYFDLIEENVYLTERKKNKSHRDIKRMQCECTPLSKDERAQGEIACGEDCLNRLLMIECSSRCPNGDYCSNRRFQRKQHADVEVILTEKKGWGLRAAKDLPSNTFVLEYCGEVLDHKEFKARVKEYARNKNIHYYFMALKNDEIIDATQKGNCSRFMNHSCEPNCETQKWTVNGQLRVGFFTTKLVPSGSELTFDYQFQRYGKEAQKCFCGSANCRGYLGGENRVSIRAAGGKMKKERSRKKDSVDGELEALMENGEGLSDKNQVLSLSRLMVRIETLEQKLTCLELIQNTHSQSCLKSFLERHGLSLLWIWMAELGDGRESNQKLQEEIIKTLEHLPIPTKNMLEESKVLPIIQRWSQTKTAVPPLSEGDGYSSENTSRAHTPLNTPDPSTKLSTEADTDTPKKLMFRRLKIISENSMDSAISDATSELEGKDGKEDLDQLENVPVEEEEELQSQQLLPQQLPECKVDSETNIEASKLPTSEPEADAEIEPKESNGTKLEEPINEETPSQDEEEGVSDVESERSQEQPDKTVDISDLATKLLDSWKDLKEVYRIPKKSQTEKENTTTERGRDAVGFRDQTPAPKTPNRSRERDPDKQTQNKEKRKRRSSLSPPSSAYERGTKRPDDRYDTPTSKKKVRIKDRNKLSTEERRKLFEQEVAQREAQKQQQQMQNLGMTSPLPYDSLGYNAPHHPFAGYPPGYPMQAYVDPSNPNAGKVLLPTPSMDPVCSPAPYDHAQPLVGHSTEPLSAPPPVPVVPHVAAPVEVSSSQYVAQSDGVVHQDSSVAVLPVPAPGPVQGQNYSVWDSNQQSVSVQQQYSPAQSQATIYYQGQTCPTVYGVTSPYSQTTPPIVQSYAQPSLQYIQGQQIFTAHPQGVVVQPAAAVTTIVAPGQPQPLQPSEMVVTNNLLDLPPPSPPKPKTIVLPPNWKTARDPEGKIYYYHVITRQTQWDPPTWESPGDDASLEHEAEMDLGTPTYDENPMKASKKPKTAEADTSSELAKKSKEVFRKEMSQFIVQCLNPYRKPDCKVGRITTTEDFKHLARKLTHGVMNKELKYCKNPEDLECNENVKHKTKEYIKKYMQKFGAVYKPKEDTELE
Chain of Histone-lysine N-methyltransferase SETD1B (Homo sapiens) (Q9UPS6 whole entry, the tested form may be a part): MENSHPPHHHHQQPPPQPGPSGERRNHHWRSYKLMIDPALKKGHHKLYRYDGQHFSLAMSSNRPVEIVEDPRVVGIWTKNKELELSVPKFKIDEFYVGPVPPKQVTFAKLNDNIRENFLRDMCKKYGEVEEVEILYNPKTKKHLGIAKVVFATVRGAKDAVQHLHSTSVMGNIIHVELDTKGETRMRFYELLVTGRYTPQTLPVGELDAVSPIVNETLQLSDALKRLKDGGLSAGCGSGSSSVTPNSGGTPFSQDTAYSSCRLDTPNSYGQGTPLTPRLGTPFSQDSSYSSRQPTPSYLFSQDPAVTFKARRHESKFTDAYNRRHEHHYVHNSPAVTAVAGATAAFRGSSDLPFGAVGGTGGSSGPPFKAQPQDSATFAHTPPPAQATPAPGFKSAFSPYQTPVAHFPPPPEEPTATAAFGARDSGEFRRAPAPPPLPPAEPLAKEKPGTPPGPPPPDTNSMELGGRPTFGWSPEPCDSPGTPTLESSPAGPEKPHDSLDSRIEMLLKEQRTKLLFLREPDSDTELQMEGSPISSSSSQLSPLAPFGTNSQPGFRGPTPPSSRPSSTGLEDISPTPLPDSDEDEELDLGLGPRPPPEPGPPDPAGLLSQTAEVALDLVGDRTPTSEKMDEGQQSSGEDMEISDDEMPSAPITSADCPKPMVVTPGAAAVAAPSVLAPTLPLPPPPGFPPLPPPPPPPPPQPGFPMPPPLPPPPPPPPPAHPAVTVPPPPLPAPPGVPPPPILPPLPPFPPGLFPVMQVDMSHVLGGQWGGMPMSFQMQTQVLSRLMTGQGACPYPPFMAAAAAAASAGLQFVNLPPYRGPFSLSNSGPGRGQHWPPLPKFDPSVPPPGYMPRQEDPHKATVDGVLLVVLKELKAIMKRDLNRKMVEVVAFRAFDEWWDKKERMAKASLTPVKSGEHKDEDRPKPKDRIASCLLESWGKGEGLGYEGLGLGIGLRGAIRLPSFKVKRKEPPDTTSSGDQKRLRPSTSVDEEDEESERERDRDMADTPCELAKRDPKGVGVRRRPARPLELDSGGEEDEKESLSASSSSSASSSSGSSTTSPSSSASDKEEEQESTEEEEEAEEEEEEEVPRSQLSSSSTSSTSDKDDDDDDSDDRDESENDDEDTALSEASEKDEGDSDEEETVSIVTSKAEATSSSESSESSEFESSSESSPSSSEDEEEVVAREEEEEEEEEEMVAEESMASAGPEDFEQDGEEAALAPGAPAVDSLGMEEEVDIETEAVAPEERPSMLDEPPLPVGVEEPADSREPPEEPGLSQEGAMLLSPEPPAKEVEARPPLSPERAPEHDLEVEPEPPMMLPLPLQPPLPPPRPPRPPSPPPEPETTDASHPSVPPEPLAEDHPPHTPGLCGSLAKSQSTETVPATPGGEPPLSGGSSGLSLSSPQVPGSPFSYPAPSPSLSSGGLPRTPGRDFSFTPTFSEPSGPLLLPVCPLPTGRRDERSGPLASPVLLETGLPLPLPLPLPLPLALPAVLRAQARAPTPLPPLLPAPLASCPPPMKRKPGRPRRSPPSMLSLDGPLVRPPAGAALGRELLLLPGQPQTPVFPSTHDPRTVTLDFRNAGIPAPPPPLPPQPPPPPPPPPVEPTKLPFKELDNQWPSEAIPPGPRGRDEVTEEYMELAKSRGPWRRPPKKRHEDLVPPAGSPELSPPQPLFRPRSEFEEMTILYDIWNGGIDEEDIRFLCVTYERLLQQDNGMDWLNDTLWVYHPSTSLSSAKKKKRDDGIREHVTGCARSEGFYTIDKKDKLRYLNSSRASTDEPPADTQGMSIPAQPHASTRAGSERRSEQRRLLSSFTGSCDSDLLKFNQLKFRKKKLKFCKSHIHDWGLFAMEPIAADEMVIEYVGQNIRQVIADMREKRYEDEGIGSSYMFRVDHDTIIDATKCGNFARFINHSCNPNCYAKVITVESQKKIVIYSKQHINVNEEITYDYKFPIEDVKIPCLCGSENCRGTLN

inhibition [1]: < 50%
inhibition [2]: Tde
inhibition [3]: < 50%
inhibition [4]: < 50%
inhibition [5]: < 50%
inhibition [6]: < 50%
inhibition [7]: < 50%
inhibition [8]: Tde
SMILES: C=CC(=O)Nc1cc(NC2CCN(C(C)C)CC2)c2cc(OC)c(OCCCN3CCCC3)cc2n1
Activity (MDA-MB-231): Tde
